Converted amounts (≈) assume the structure as drawn. The source made the active and inactive calls. The calls are words filed in the database; no cut-off is given here.
Assays:
Streptococcus pneumoniae [1] = test: Antibacterial activity against Streptococcus pneumoniae 700677 assessed as inhibition of bacterial growth incubated for 18 to 20 hrs by CLSI protocol based broth microdilution method; assay type: functional; conditions: time 18-20 hrs
Procedure, shortened: (§1)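 Streptococci were diluted from a 0.5 McFarland suspension in cation-adjusted Mueller Hinton broth with 5% lysed horse blood. They were incubated with serial dilutions of test agent in broth microdilution, and the MIC was recorded.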

Staphylococcus aureus [2] = test: Antibacterial activity against vancomycin resistant Staphylococcus aureus 9 assessed as inhibition of bacterial growth incubated for 18 to 20 hrs by CLSI protocol based broth microdilution method; assay type: functional; conditions: time 18-20 hrs
Procedure, shortened: (§2)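 Broth microdilution against staphylococcal clinical isolates. Each strain was prepared as a 0.5 McFarland suspension and diluted in cation-adjusted Mueller Hinton broth to ~5 × 10^5 CFU mL−1. Serial dilutions of test agents in DMSO stock were incubated with the bacteria, and the MIC was recorded.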

Staphylococcus aureus [3] = test: Antibacterial activity against methicillin sensitive Staphylococcus aureus 6538 assessed as inhibition of bacterial growth at 0.5 ug/ml incubated for 18 to 20 hrs by CLSI protocol based broth microdilution method; assay type: functional, organism-based; conditions: dose 0.5 µg/ml, time 18-20 hrs
Procedure, shortened: (§3)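 Staphylococcal and E. coli strains were diluted from a 0.5 McFarland suspension in cation-adjusted Mueller Hinton broth to ~5 × 10^5 CFU mL−1. They were incubated with serial dilutions of test agent in broth microdilution, and the MIC was recorded.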

Listeria monocytogenes = test: Antibacterial activity against Listeria monocytogenes 19111 assessed as inhibition of bacterial growth incubated for 18 to 20 hrs by CLSI protocol based broth microdilution method; assay type: functional; conditions: time 18-20 hrs
Procedure, shortened: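 Enterococci and L. monocytogenes were diluted from a 0.5 McFarland suspension in TSB. They were incubated with serial dilutions of test agent in broth microdilution, and the MIC was recorded.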

Staphylococcus aureus [4] = test: Antibacterial activity against methicillin sensitive Staphylococcus aureus 107 assessed as inhibition of bacterial growth incubated for 18 to 20 hrs by CLSI protocol based broth microdilution method; assay type: functional; conditions: time 18-20 hrs; procedure, shortened: as §2
Streptococcus pyogenes [5] = test: Antibacterial activity against Streptococcus pyogenes MGAS 1882 assessed as inhibition of bacterial growth incubated for 18 to 20 hrs by CLSI protocol based broth microdilution method; assay type: functional; conditions: time 18-20 hrs; procedure, shortened: as §1
Streptococcus pyogenes [6] = test: Antibacterial activity against Streptococcus pyogenes MGAS 9882 assessed as inhibition of bacterial growth incubated for 18 to 20 hrs by CLSI protocol based broth microdilution method; assay type: functional; conditions: time 18-20 hrs; procedure, shortened: as §1
Staphylococcus aureus [7] = test: Antibacterial activity against vancomycin resistant Staphylococcus aureus 12 assessed as inhibition of bacterial growth incubated for 18 to 20 hrs by CLSI protocol based broth microdilution method; assay type: functional; conditions: time 18-20 hrs; procedure, shortened: as §2
Staphylococcus aureus [8] = test: Antibacterial activity against methicillin resistant Staphylococcus aureus NRS384 USA300 assessed as inhibition of bacterial growth incubated for 18 to 20 hrs by CLSI protocol based broth microdilution method; assay type: functional; conditions: time 18-20 hrs, read-out: MIC; procedure, shortened: as §2
Streptococcus mutans = test: Antibacterial activity against Streptococcus mutans 25175 assessed as inhibition of bacterial growth incubated for 18 to 20 hrs by CLSI protocol based broth microdilution method; assay type: functional; conditions: time 18-20 hrs; procedure, shortened: as §1
Staphylococcus aureus [9] = test: Antibacterial activity against methicillin sensitive Staphylococcus aureus 107 assessed as inhibition of bacterial growth at 0.5 ug/ml incubated for 18 to 20 hrs by CLSI protocol based broth microdilution method; assay type: functional, organism-based; conditions: dose 0.5 µg/ml, time 18-20 hrs; procedure, shortened: as §3
Staphylococcus aureus [10] = test: Antibacterial activity against methicillin resistant Staphylococcus aureus 123 assessed as inhibition of bacterial growth at 0.5 ug/ml incubated for 18 to 20 hrs by CLSI protocol based broth microdilution method; assay type: functional, organism-based; conditions: dose 0.5 µg/ml, time 18-20 hrs
Staphylococcus aureus [11] = test: Antibacterial activity against methicillin sensitive Staphylococcus aureus 6538 assessed as inhibition of bacterial growth incubated for 18 to 20 hrs by CLSI protocol based broth microdilution method; assay type: functional; conditions: time 18-20 hrs; procedure, shortened: as §2
Staphylococcus aureus [12] = test: Antibacterial activity against vancomycin resistant Staphylococcus aureus 10 assessed as inhibition of bacterial growth incubated for 18 to 20 hrs by CLSI protocol based broth microdilution method; assay type: functional; conditions: time 18-20 hrs; procedure, shortened: as §2
Staphylococcus aureus [13] = test: Antibacterial activity against methicillin resistant Staphylococcus aureus 386 assessed as inhibition of bacterial growth at 0.5 ug/ml incubated for 18 to 20 hrs by CLSI protocol based broth microdilution method; assay type: functional, organism-based; conditions: dose 0.5 µg/ml, time 18-20 hrs
Staphylococcus aureus [14] = test: Antibacterial activity against methicillin resistant Staphylococcus aureus 119 assessed as inhibition of bacterial growth at 0.5 ug/ml incubated for 18 to 20 hrs by CLSI protocol based broth microdilution method; assay type: functional, organism-based; conditions: dose 0.5 µg/ml, time 18-20 hrs
Staphylococcus aureus [15] = test: Antibacterial activity against methicillin resistant Staphylococcus aureus 123 assessed as inhibition of bacterial growth incubated for 18 to 20 hrs by CLSI protocol based broth microdilution method; assay type: functional; conditions: time 18-20 hrs; procedure, shortened: as §2
Staphylococcus aureus [16] = test: Antibacterial activity against vancomycin resistant Staphylococcus aureus 9 assessed as inhibition of bacterial growth at 0.5 ug/ml incubated for 18 to 20 hrs by CLSI protocol based broth microdilution method; assay type: functional, organism-based; conditions: dose 0.5 µg/ml, time 18-20 hrs
[17] = system: Staphylococcus epidermidis; test: Antibacterial activity against Staphylococcus epidermidis 101 assessed as inhibition of bacterial growth incubated for 18 to 20 hrs by CLSI protocol based broth microdilution method; assay type: functional; conditions: time 18-20 hrs; procedure, shortened: as §3
Staphylococcus aureus [18] = test: (§4) Antibacterial activity against methicillin resistant Staphylococcus aureus NRS384 USA300 infected in Balb/c mouse model of skin infection assessed as reduction in inflammation administered topically twice daily for three consecutive days from day 4 to 6 and measured 24 hrs post last dose; assay type: functional, organism-based; conditions: route top, time 4.0 day
Procedure, shortened: (§5)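 Mice were anesthetized with 2,2,2-tribromoethanol and injected subcutaneously with 100 μL containing 2 × 10^9 CFU MRSA USA300 in 0.5% HPMC in saline. Topical treatment used a petroleum jelly vehicle, with a fusidic acid positive control. Lesions were photographed 24 h after the last dose. A ~1.5 cm2 skin patch (homogenized in 1 mL saline) and the spleen (in 0.5 mL) were serially diluted and plated on MSA at 37 °C overnight for CFU.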

Streptococcus pneumoniae [19] = test: Antibacterial activity against Streptococcus pneumoniae 51916 assessed as inhibition of bacterial growth incubated for 18 to 20 hrs by CLSI protocol based broth microdilution method; assay type: functional; conditions: time 18-20 hrs; procedure, shortened: as §1
Staphylococcus aureus [20] = test: Antibacterial activity against vancomycin resistant Staphylococcus aureus 12 assessed as inhibition of bacterial growth at 0.5 ug/ml incubated for 18 to 20 hrs by CLSI protocol based broth microdilution method; assay type: functional, organism-based; conditions: dose 0.5 µg/ml, time 18-20 hrs
Staphylococcus aureus [21] = test: Post antibiotic effect against methicillin resistant Staphylococcus aureus NRS384 USA300 assessed as time required for 1 log10 increase in CFU at 5 times of MIC incubated for 2 hrs followed by replacement with drug free medium and measured after 18-24 hrs; assay type: functional
Procedure, shortened: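 MRSA USA300 at ~10^6 CFU mL−1 was exposed for 2 h to 5× MIC of test agent, with vancomycin or DMSO as controls. Drug was removed by 1:1000 dilution in fresh TSB. Cultures were incubated at 37 °C with 180 rpm shaking and sampled hourly for 8 h, with viable counts on MSA read after 18–24 h. PAE = T − C, where T and C are the times for a 1 log10 rise in the test and control cultures.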

Staphylococcus aureus [22] = test: Antibacterial activity against methicillin resistant Staphylococcus aureus 384 assessed as inhibition of bacterial growth at 0.5 ug/ml incubated for 18 to 20 hrs by CLSI protocol based broth microdilution method; assay type: functional, organism-based; conditions: dose 0.5 µg/ml, time 18-20 hrs
Staphylococcus aureus [23] = test: as §4, with “bacterial burden in skin lesions” for “inflammation”; assay type: functional; conditions: route top; time 4 day; procedure, shortened: as §5
Staphylococcus aureus [24] = test: Antibacterial activity against methicillin resistant Staphylococcus aureus 384 assessed as inhibition of bacterial growth incubated for 18 to 20 hrs by CLSI protocol based broth microdilution method; assay type: functional; conditions: time 18-20 hrs; procedure, shortened: as §2
Staphylococcus aureus [25] = test: Antibacterial activity against methicillin resistant Staphylococcus aureus 386 assessed as inhibition of bacterial growth incubated for 18 to 20 hrs by CLSI protocol based broth microdilution method; assay type: functional; conditions: time 18-20 hrs; procedure, shortened: as §2

`C/C(=N\NC(=N)N)c1ccc(NC(=O)Nc2ccc(C#Cc3ccccc3)cc2)cc1` was tested, and the MIC (Streptococcus pneumoniae [1]) was 0.5 µg/mL (≈ 1.22 µM), the MIC (Staphylococcus aureus [2]) was 0.5 µg/mL (≈ 1.22 µM) and the Activity (Staphylococcus aureus [3]) was “Active”. The MIC (Listeria monocytogenes) was 0.5 µg/mL (≈ 1.22 µM), the MIC (Staphylococcus aureus [4]) was 0.5 µg/mL (≈ 1.22 µM) and the MIC (Streptococcus pyogenes [5]) was 0.5 µg/mL (≈ 1.22 µM). The MIC (Streptococcus pyogenes [6]) was 0.5 µg/mL (≈ 1.22 µM), the MIC (Staphylococcus aureus [7]) was 0.5 µg/mL (≈ 1.22 µM) and the MIC (Staphylococcus aureus [8]) was 0.5 µg/mL (≈ 1.22 µM). The MIC (Streptococcus mutans) was 0.5 µg/mL (≈ 1.22 µM), the Activity (Staphylococcus aureus [9]) was “Active” and the Activity (Staphylococcus aureus [10]) was “Active”. The MIC (Staphylococcus aureus [11]) was 0.5 µg/mL (≈ 1.22 µM), the MIC (Staphylococcus aureus [12]) was 0.5 µg/mL (≈ 1.22 µM) and the Activity (Staphylococcus aureus [13]) was “Active”. The Activity (Staphylococcus aureus [14]) was “Active”, the MIC (Staphylococcus aureus [15]) was 0.5 µg/mL (≈ 1.22 µM) and the Activity (Staphylococcus aureus [16]) was “Active”. The MIC [17] was 0.5 µg/mL (≈ 1.22 µM), the Activity (Staphylococcus aureus [18]) was “Active” and the MIC (Streptococcus pneumoniae [19]) was 0.5 µg/mL (≈ 1.22 µM). The Activity (Staphylococcus aureus [20]) was “Active”, the Time (Staphylococcus aureus [21]) was 5 h and the Activity (Staphylococcus aureus [22]) was “Active”. It also gave an Activity (Staphylococcus aureus [23]) of 0.5 log10CFU/ml, an MIC (Staphylococcus aureus [24]) of 0.5 µg/mL (≈ 1.22 µM) and an MIC (Staphylococcus aureus [25]) of 0.5 µg/mL (≈ 1.22 µM).
